Laboratory results published in ChEMBL document CHEMBL1649122, “Abc1p is a multidrug efflux transporter that tips the balance in favor of innate azole resistance in Candida krusei” (2009).
Active and inactive are the calls of the source. No cut-off for these calls is given here.

Key:
Conditions in all cases: Pichia kudriavzevii
[1] = target: ATP binding cassette transporter Abc1p (Issatchenkia orientalis) (UniProt Q09GQ4); experiment: Inhibition of Candida krusei Abc1p expressed in Saccharomyces cerevisiae isolate AD assessed as reduction of itraconazole MIC at 5 ug after 48 hrs by agarose diffusion assay
[2] = target: ATP binding cassette transporter Abc1p (Issatchenkia orientalis) (UniProt Q09GQ4); experiment: Inhibition of Candida krusei B2399 Abc1p assessed as reduction of itraconazole MIC at 5 ug after 48 hrs by agarose diffusion assay
[3] = target: ATP binding cassette transporter Abc1p (Issatchenkia orientalis) (UniProt Q09GQ4); experiment: Inhibition of Candida krusei IF011 Abc1p assessed as reduction of itraconazole MIC at 5 ug after 48 hrs by agarose diffusion assay
[4] = target: ATP binding cassette transporter Abc1p (Issatchenkia orientalis) (UniProt Q09GQ4); experiment: Inhibition of Candida krusei ABC1 expressed in Saccharomyces cerevisiae isolate ADdelta at 12 nM
In short: (§1)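 Agarose disk-diffusion test of S. cerevisiae AD overexpressing C. krusei Abc1p, with the parent AD strain as comparison. Cells were pregrown from YPD overnight into CSM to mid-log at 30°C. They were seeded at OD600 0.008 in CSM with 0.6% agarose, overlaid on CSM agar (pH 7.0). Paper disks carrying set nmol amounts of xenobiotic were applied, and plates were incubated at 30°C for 48 h before reading growth inhibition zones.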

[5] = target: ATP binding cassette transporter Abc1p (Issatchenkia orientalis) (UniProt Q09GQ4); experiment: Inhibition of Candida krusei ABC1 expressed in Saccharomyces cerevisiae isolate ADdelta at 0.24 nM
[6] = target: ATP binding cassette transporter Abc1p (Issatchenkia orientalis) (UniProt Q09GQ4); experiment: Inhibition of Candida krusei ABC1 expressed in Saccharomyces cerevisiae isolate ADdelta at 131 nM; in short: as §1
[7] = target: ATP binding cassette transporter Abc1p (Issatchenkia orientalis) (UniProt Q09GQ4); experiment: Inhibition of Candida krusei ABC1 expressed in Saccharomyces cerevisiae isolate ADdelta at 20 nM
[8] = target: ATP binding cassette transporter Abc1p (Issatchenkia orientalis) (UniProt Q09GQ4); experiment: Inhibition of Candida krusei ABC1 expressed in Saccharomyces cerevisiae isolate ADdelta at 4 nM

**Q.** What does the source list for `C=CC[C@@H]1/C=C(\C)C[C@H](C)C[C@H](OC)[C@H]2O[C@@](O)(C(=O)C(=O)N3CCCC[C@H]3C(=O)O[C@H](/C(C)=C/[C@@H]3CC[C@@H](O)[C@H](OC)C3)[C@H](C)[C@@H](O)CC1=O)[C@H](C)C[C@@H]2OC`?
**A.** Activity [1]: Active; Activity [2]: Active; Activity [3]: Active

**Q.** Which Activity [4] does the source give for `CC[C@@]1([C@@H]2O[C@@H]([C@H]3O[C@@](O)(CO)[C@H](C)C[C@@H]3C)C[C@@H]2C)CC[C@H]([C@]2(C)CC[C@]3(C[C@H](O)[C@@H](C)[C@@H]([C@@H](C)[C@@H](OC)[C@H](C)C(=O)O)O3)O2)O1` here?
**A.** Its Activity is “Active”.

**Q.** `C/C1=C/C(=O)O[C@@H]2C[C@@H](CC[C@H](C)/C=C\C=C\CC1)O[C@@](O)([C@@H]1CSC(=O)N1)C2` was tested. Which Activity [5] did it give?
**A.** The Activity was “Active”.

**Q.** Which Activity [6] does the source give for `COC(=O)c1ccccc1-c1c2ccc(=N)cc-2oc2cc(N)ccc12` here?
**A.** The Activity was “Active”.

**Q.** For `C=C1[C@@H](C)[C@H]2[C@H](Cc3ccccc3)NC(=O)[C@]23[C@H](OC(C)=O)/C=C/[C@@](C)(O)C(=O)[C@@H](C)C/C=C/[C@H]3[C@@H]1O`, which Activity [7] is on record?
**A.** Its Activity is “Active”.

**Q.** How did the Activity [8] turn out when `O=[N+]([O-])c1cc[n+]([O-])c2ccccc12` was run?
**A.** Its Activity is “inactive”.
